Data taken from ChEMBL document CHEMBL1135739, “Radiolabeled amino acids for tumor imaging with PET: radiosynthesis and biological evaluation of 2-amino-3-[18F]fluoro-2-methylpropanoic acid and 3-[18F]fluoro-2-methyl-2-(methylamino)propanoic acid” (J Med Chem, 2002).
Where “and” joins values, the source holds several entries; their conditions need not be identical. Identical values can stand only once.

Experiments:
Rattus norvegicus [1] = species: Rattus norvegicus; experiment: Radioactivity distribution in spleen of normal fischer rat after injection of [18F]-fluoro-2-methyl-2-(methylamino)propanoic acid after 5 min.; type: ADME, organism-based; conditions: in vivo
Outline: (§1)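 Male Fischer 344 rats (200–250 g), fed ad libitum, under intramuscular ketamine:xylazine anesthesia, got ~85 μCi radiotracer in 0.3 mL sterile water by tail-vein catheter. Groups of four were killed at 5, 30, 60 or 120 min. Dissected tissues were weighed and gamma-counted with dose standards. Counts were decay-corrected and given as %ID/g, mean ± standard error. Tissues were compared by one-way ANOVA.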

Rattus norvegicus [2] = species: Rattus norvegicus; experiment: Radioactivity distribution in lung of normal fischer rat after injection of [18F]-fluoro-2-methyl-2-(methylamino)propanoic acid after 120 min.; type: ADME, organism-based; conditions: in vivo, 2 h
Outline: (§2)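 Male Fischer 344 rats (200–250 g), fed ad libitum, anesthetized with intramuscular ketamine:xylazine (1:1, 0.1 mL/100 g). About 85 μCi tracer in 0.3 mL sterile water was given by tail-vein catheter. Groups of four were killed at 5, 30, 60 or 120 min. Tissues were weighed and gamma-counted against dose standards, decay-corrected, and expressed as %ID/g (mean ± standard error).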

Rattus norvegicus [3] = species: Rattus norvegicus; experiment: Radioactivity distribution in testis of normal fischer rat after injection of [18F]-fluoro-2-methyl-2-(methylamino)propanoic acid after 120 min.; type: ADME, organism-based; conditions: in vivo, 2 h; outline: as §1
Rattus norvegicus [4] = species: Rattus norvegicus; experiment: Radioactivity distribution in muscle of normal fischer rat after injection of [18F]-fluoro-2-methyl-2-(methylamino)propanoic acid after 30 min.; type: ADME, organism-based, Muscle tissue; conditions: in vivo, 0.5 h; outline: as §2
Rattus norvegicus [5] = species: Rattus norvegicus; experiment: Radioactivity distribution in blood of normal fischer rat after injection of [18F]-fluoro-2-methyl-2-(methylamino)propanoic acid after 120 min.; type: ADME, organism-based; conditions: in vivo, 2 h
Outline: (§3)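 Normal male Fischer 344 rats (200–250 g), anesthetized with i.m. ketamine:xylazine (1:1), got ~85 μCi of tracer in 0.3 mL sterile water i.v. via tail-vein catheter. Groups of four were killed at 5, 30, 60 or 120 min. Tissues were weighed and gamma-counted against dose standards, and counts were decay-corrected to %ID/g. Results are mean ± standard error (n = 4), compared by one-way ANOVA.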

Rattus norvegicus [6] = species: Rattus norvegicus; experiment: Radioactivity distribution in pancreas of normal fischer rat after injection of [18F]-fluoro-2-methyl-2-(methylamino)propanoic acid after 5 min.; type: ADME, organism-based; conditions: in vivo; outline: as §2
Rattus norvegicus [7] = species: Rattus norvegicus; experiment: Radioactivity distribution in tumor of tumor-bearing fischer rat after injection of [18F]-fluoro-2-methyl-2-(methylamino)propanoic acid after 120 min.; conditions: in vivo, 2 h
Rattus norvegicus [8] = species: Rattus norvegicus; experiment: Radioactivity distribution in spleen of normal fischer rat after injection of [18F]-fluoro-2-methyl-2-(methylamino)propanoic acid after 30 min.; type: ADME, organism-based; conditions: in vivo, 0.5 h; outline: as §1
Rattus norvegicus [9] = species: Rattus norvegicus; experiment: Radioactivity distribution in blood of normal fischer rat after injection of [18F]-fluoro-2-methyl-2-(methylamino)propanoic acid after 5 min.; type: ADME, organism-based; conditions: in vivo; outline: as §3
Rattus norvegicus [10] = species: Rattus norvegicus; experiment: Radioactivity distribution in bone of normal fischer rat after injection of [18F]-fluoro-2-methyl-2-(methylamino)propanoic acid after 5 min.; type: ADME, organism-based, Bone element; conditions: in vivo; outline: as §3
Rattus norvegicus [11] = species: Rattus norvegicus; experiment: Radioactivity distribution in liver of normal fischer rat after injection of [18F]-fluoro-2-methyl-2-(methylamino)propanoic acid after 30 min.; type: ADME, organism-based; conditions: in vivo, 0.5 h; outline: as §2
Rattus norvegicus [12] = species: Rattus norvegicus; experiment: Radioactivity distribution in tumor of tumor-bearing fischer rat after injection of [18F]-fluoro-2-methyl-2-(methylamino)propanoic acid after 5 min.; conditions: in vivo
Rattus norvegicus [13] = species: Rattus norvegicus; experiment: Radioactivity distribution in liver of normal fischer rat after injection of [18F]-fluoro-2-methyl-2-(methylamino)propanoic acid after 5 min.; type: ADME, organism-based; conditions: in vivo; outline: as §2
Rattus norvegicus [14] = species: Rattus norvegicus; experiment: Radioactivity distribution in heart of normal fischer rat after injection of [18F]-fluoro-2-methyl-2-(methylamino)propanoic acid after 60 min.; type: ADME, organism-based; conditions: in vivo, 1 h; outline: as §3
Rattus norvegicus [15] = species: Rattus norvegicus; experiment: Radioactivity distribution in tumor of tumor-bearing fischer rat after injection of [18F]-fluoro-2-methyl-2-(methylamino)propanoic acid after 60 min.; conditions: in vivo, 1 h
Rattus norvegicus [16] = species: Rattus norvegicus; experiment: Radioactivity distribution in kidney of normal fischer rat after injection of [18F]-fluoro-2-methyl-2-(methylamino)propanoic acid after 60 min.; type: ADME, organism-based; conditions: in vivo, 1 h; outline: as §3
Rattus norvegicus [17] = species: Rattus norvegicus; experiment: Radioactivity distribution in spleen of normal fischer rat after injection of [18F]-fluoro-2-methyl-2-(methylamino)propanoic acid after 120 min.; type: ADME, organism-based; conditions: in vivo, 2 h; outline: as §2
Rattus norvegicus [18] = species: Rattus norvegicus; experiment: Radioactivity distribution in bone of normal fischer rat after injection of [18F]-fluoro-2-methyl-2-(methylamino)propanoic acid after 60 min.; type: ADME, organism-based, Bone element; conditions: in vivo, 1 h; outline: as §3
Rattus norvegicus [19] = species: Rattus norvegicus; experiment: Radioactivity distribution in brain of normal fischer rat after injection of [18F]-fluoro-2-methyl-2-(methylamino)propanoic acid after 60 min.; type: ADME, organism-based; conditions: in vivo, 1 h; outline: as §3
Rattus norvegicus [20] = species: Rattus norvegicus; experiment: Radioactivity distribution in blood of normal fischer rat after injection of [18F]-fluoro-2-methyl-2-(methylamino)propanoic acid after 30 min.; type: ADME, organism-based; conditions: in vivo, 0.5 h; outline: as §3
Rattus norvegicus [21] = species: Rattus norvegicus; experiment: Radioactivity distribution in blood of normal fischer rat after injection of [18F]-fluoro-2-methyl-2-(methylamino)propanoic acid after 60 min.; type: ADME, organism-based; conditions: in vivo, 1 h; outline: as §3
Rattus norvegicus [22] = species: Rattus norvegicus; experiment: Radioactivity distribution in lung of normal fischer rat after injection of [18F]-fluoro-2-methyl-2-(methylamino)propanoic acid after 5 min.; type: ADME, organism-based; conditions: in vivo; outline: as §2
Rattus norvegicus [23] = species: Rattus norvegicus; experiment: Radioactivity distribution in testis of normal fischer rat after injection of [18F]-fluoro-2-methyl-2-(methylamino)propanoic acid after 30 min.; type: ADME, organism-based; conditions: in vivo, 0.5 h; outline: as §1

CNC(C)(C[18F])C(=O)O.Cl (stereo not drawn)
ID/g (Rattus norvegicus [1]): 0.44% and 0.47% | ID/g (Rattus norvegicus [2]): 0.3% and 0.19% | ID/g (Rattus norvegicus [3]): 0.06% and 0.08% | ID/g (Rattus norvegicus [4]): 0.16% | ID/g (Rattus norvegicus [5]): 0.1% | ID/g (Rattus norvegicus [6]): 2.73% and 2.95% | ID/g (Rattus norvegicus [7]): 1.94% | ID/g (Rattus norvegicus [8]): 0.75% | ID/g (Rattus norvegicus [9]): 0.61% and 0.69% | ID/g (Rattus norvegicus [10]): 0.34% and 0.33% | ID/g (Rattus norvegicus [11]): 0.72% | ID/g (Rattus norvegicus [12]): 1.29% | ID/g (Rattus norvegicus [13]): 0.79% and 0.94% | ID/g (Rattus norvegicus [14]): 0.2% and 0.25% | ID/g (Rattus norvegicus [15]): 2.28% | ID/g (Rattus norvegicus [16]): 2.73% and 2.79% | ID/g (Rattus norvegicus [17]): 0.47% and 0.4% | ID/g (Rattus norvegicus [18]): 0.29% and 0.23% | ID/g (Rattus norvegicus [19]): 0.03% and < 0.022% | ID/g (Rattus norvegicus [20]): 0.3% | ID/g (Rattus norvegicus [21]): 0.18% and 0.17% | ID/g (Rattus norvegicus [22]): 0.53% and 0.61% | ID/g (Rattus norvegicus [23]): 0.11%
